Data reported in ChEMBL document CHEMBL3351503, “Imidazopyridine- and purine-thioacetamide derivatives: potent inhibitors of nucleotide pyrophosphatase/phosphodiesterase 1 (NPP1)” (J Med Chem, 2014).

Columns and labels:
[1] = target: T1, Ectonucleotide pyrophosphatase/phosphodiesterase family member 1 (Homo sapiens) (UniProt P22413); assay: Inhibition of human NPP1 using p-Nph-5'-TMP as substrate at 10 uM
T1 sequence (whole entry): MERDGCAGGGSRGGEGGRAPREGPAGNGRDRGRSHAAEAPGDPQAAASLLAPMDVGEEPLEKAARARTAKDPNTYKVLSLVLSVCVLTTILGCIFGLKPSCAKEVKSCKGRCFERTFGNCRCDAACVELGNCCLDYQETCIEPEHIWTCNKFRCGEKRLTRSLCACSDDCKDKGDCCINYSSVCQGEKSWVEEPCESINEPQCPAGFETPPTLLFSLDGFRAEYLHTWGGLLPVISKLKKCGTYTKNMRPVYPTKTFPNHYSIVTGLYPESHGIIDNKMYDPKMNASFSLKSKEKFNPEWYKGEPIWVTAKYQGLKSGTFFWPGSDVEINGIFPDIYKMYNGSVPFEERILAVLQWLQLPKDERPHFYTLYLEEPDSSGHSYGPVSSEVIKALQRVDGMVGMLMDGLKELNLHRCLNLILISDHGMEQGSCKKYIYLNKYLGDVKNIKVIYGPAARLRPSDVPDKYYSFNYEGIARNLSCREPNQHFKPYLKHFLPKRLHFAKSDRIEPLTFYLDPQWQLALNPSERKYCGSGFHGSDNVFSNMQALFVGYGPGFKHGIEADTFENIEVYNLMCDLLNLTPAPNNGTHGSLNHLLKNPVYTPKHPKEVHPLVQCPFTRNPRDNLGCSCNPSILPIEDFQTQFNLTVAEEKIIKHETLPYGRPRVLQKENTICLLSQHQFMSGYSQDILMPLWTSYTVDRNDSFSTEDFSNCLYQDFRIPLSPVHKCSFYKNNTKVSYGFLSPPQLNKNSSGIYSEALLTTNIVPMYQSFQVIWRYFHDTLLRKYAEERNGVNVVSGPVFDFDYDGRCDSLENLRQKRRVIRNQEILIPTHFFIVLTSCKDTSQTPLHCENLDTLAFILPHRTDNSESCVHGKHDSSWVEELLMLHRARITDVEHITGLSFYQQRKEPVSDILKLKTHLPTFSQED
Outline: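 Single-point screen at 10 μM compound against soluble human NPP1 (20 ng), 400 μM p-Nph-5′-TMP, 50 mM Tris pH 9.0, 1 mM CaCl2, 200 μM ZnCl2, 37 °C 15 min, NaOH stop; percent inhibition from p-nitrophenolate absorbance at 400 nm; compounds in DMSO (10 mM stock).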

[2] = target: T2, Ectonucleotide pyrophosphatase/phosphodiesterase family member 1 (Homo sapiens, UniProt P22413); assay: Inhibition of human NPP1 using p-Nph-5'-TMP as substrate
T2 sequence (P22413 whole entry): T1 sequence (whole entry)

[3] = target: T2, Ectonucleotide pyrophosphatase/phosphodiesterase family member 1; assay: Competitive inhibition of human NPP1 using p-Nph-5'-TMP as substrate by Lineweaver-Burk plot analysis
[4] = target: T2, Ectonucleotide pyrophosphatase/phosphodiesterase family member 1; assay: Competitive inhibition of human NPP1 using ATP as substrate by Lineweaver-Burk plot analysis
Autotaxin = Autotaxin (Homo sapiens, UniProt Q13822); assay: Competitive inhibition of human NPP2 using lysophosphotidylcholine as substrate
[5] = target: T3, Ectonucleotide pyrophosphatase/phosphodiesterase family member 3 (Homo sapiens, UniProt O14638); assay: Competitive inhibition of human NPP3 using ATP as substrate
T3 sequence (O14638 whole entry): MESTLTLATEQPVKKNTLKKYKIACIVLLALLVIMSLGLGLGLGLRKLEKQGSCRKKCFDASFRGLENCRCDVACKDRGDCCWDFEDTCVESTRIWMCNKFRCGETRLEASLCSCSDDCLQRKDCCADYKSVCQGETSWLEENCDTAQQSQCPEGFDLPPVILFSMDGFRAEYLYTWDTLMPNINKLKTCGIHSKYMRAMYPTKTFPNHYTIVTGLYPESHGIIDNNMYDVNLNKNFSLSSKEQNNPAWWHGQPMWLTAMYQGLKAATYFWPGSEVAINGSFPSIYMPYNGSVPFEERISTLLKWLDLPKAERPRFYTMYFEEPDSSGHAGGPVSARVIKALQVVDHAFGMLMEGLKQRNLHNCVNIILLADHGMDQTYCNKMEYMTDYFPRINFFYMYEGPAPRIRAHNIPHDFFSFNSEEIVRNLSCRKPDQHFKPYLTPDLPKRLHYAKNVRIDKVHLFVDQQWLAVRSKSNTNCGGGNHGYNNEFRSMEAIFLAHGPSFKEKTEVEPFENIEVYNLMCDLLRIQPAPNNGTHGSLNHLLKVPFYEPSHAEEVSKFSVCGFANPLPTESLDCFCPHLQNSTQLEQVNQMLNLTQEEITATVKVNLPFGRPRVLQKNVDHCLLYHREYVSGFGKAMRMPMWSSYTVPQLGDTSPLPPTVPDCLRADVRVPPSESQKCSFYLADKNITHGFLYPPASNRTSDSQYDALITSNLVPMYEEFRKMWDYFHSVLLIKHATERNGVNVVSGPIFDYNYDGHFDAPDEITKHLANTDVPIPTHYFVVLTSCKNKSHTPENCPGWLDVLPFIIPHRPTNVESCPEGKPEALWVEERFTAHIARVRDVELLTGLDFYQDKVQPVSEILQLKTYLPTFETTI

SMILES | inhibition [1] [%] | Ki [2] [µM] | Ki [3] [µM] | Ki [4] [µM] | other results
CN(C)c1ccc(NC(=O)CSc2nc3cccnc3[nH]2)cc1 | 23 | – | – | – | –
COc1ccc(NC(=O)CSc2nc3ccc[nH]c-3n2)cc1OC | – | 0.217 | 0.217 | 22.3 | –
COc1ccc(NC(=O)C(C)Sc2nc3cccnc3[nH]2)cc1OC (centres undefined) | 6 | – | – | – | –
COc1ccc(NC(=O)CCSc2nc3cccnc3[nH]2)cc1OC | 13 | – | – | – | –
COc1ccc(NC(=O)CSc2nc3ccc(N4CCCCC4)nc3[nH]2)cc1OC | 27 | – | – | – | –
COc1ccc(NC(=O)CSc2nc3ccc(N4CCOCC4)nc3[nH]2)cc1OC | 45 | – | – | – | –
O=C(CSc1nc2cccnc2[nH]1)Nc1ccccc1Cl | 19 | – | – | – | –
O=C(CSc1nc2cccnc2[nH]1)Nc1ccccc1 | 30 | – | – | – | –
COc1ccc(NC(=O)CSc2nc3ccc(N4CCN(C)CC4)nc3[nH]2)cc1OC | 35 | – | – | – | –
O=C(CSc1nc2cccnc2[nH]1)Nc1ccc(Cl)c(Cl)c1 | 10 | – | – | – | –
Cc1ccc(NC(=O)CSc2nc3cccnc3[nH]2)c(Cl)c1 | 2 | – | – | – | –
O=C(CSc1nc2cccnc2[nH]1)Nc1ccc(Cl)cc1 | 17 | – | – | – | –
COc1ccccc1NC(=O)CSc1nc2ccc[nH]c-2n1 | 21 | – | – | – | –
COc1cccc(NC(=O)CSc2nc3cccnc3[nH]2)c1 | 30 | – | – | – | –
N#Cc1cccc(NC(=O)CSc2nc3cccnc3[nH]2)c1 | 45 | – | – | – | –
CC(=O)c1cccc(NC(=O)CSc2nc3cccnc3[nH]2)c1 | 50 | – | – | – | –
O=C(CSc1nc2cccnc2[nH]1)Nc1ccccc1F | 13 | – | – | – | –
COc1cc(NC(=O)CSc2nc3cccnc3[nH]2)cc(OC)c1 | 38 | – | – | – | –
COc1ccc(NS(=O)(=O)CSc2nc3ncccc3[nH]2)cc1OC | 50 | – | – | – | –
COc1ccc(NC(=O)CSc2nc3cccnc3[nH]2)cc1 | 48 | – | – | – | –
COc1ccc(OC)c(NC(=O)CSc2nc3cccnc3[nH]2)c1 | 12 | – | – | – | –
Cc1ccc(NC(=O)CSc2nc3cccnc3[nH]2)cc1C | 11 | – | – | – | –
Cc1cccc(C)c1NC(=O)CSc1nc2cccnc2[nH]1 | 19 | – | – | – | –
CCOC(=O)c1cccc(NC(=O)CSc2nc3cccnc3[nH]2)c1 | 15 | – | – | – | –
COc1ccc2nc(SCC(=O)Nc3ccc(OC)c(OC)c3)[nH]c2n1 | – | – | – | – | Ki (Autotaxin): 71.2 µM; Ki [5]: 68.1 µM
O=C(CSc1nc2cccnc2[nH]1)Nc1cccc(Br)c1 | 23 | – | – | – | –
COc1ccc(CNC(=O)CSc2nc3cccnc3[nH]2)cc1OC | 0 | – | – | – | –
COc1ccc(NC(=O)CSc2nc3cccnc3[nH]2)c(OC)c1 | 8 | – | – | – | –
O=C(CSc1nc2cccnc2[nH]1)Nc1ccc(F)cc1 | 30 | – | – | – | –

Second part, led by results:

inhibition [1] [%] | Ki [2] [µM] | Ki [3] [µM] | Ki [4] [µM] | SMILES | other results
– | 0.137 | 0.137 | 9.78 | COc1ccc(NC(=O)CSc2nc3cc(Cl)cnc3[nH]2)cc1OC | –
34 | – | – | – | COc1ccc(NC(=O)CSc2nc3ccccc3[nH]2)cc1OC | –
– | 0.005 | 0.005 | 18 | COc1ccc(NC(=O)CSc2nc3c(N)ncnc3[nH]2)cc1OC | –
– | 0.131 | 0.131 | 30.2 | COc1ccc(NC(=O)CSc2nc3nccnc3[nH]2)cc1OC | –
59 | – | – | – | COc1ccc(NC(=O)CSc2nc3ccc(SC)nc3[nH]2)cc1OC | –
– | 11 | 11 | 89.7 | COc1ccc(NC(=O)CSc2nc3c(OC(C)C)nc(N)nc3[nH]2)cc1OC | –
58 | – | – | – | COc1ccc(NC(=O)CSc2nc3ccc(N(C)C)nc3[nH]2)cc1OC | –
– | 0.192 | 0.192 | 10.8 | COc1ccc(NC(=O)CSc2nc3cc(Br)cnc3[nH]2)cc1OC | –
– | 0.152 | 0.152 | 26.7 | COc1ccc(NC(=O)CSc2nc3c(N)nc(SC)nc3[nH]2)cc1OC | –
– | 0.02 | 0.02 | 14.3 | COc1ccc(NC(=O)CSc2nc3c(=O)[nH]cnc3[nH]2)cc1OC | –
64 | – | – | – | COc1ccc(NC(=O)CSc2ncc[nH]2)cc1OC | –
61 | – | – | – | COc1ccc(NC(=O)CSc2nc3ccc(OCC(F)(F)F)nc3[nH]2)cc1OC | –
– | 3.65 | 3.65 | 67.9 | COc1ccc(NC(=O)CSc2nc3c(SC)nc(N)nc3[nH]2)cc1OC | –
43 | – | – | – | CCn1c(=O)[nH]c(=O)c2nc(SCC(=O)Nc3ccc(OC)c(OC)c3)[nH]c21 | –
– | 8.04 | 8.04 | 42.2 | COc1ccc(NC(=O)CSc2nc3c(OC)nc(N)nc3[nH]2)cc1OC | –
– | 0.0442 | 0.0442 | 29.2 | COc1ccc(NC(=O)CSc2nc3cnccc3[nH]2)cc1OC | –
– | 0.281 | 0.281 | 15.7 | COc1ccc(NC(=O)CSc2nc3cncnc3[nH]2)cc1OC | –
– | 3.48 | 3.48 | 78 | COc1ccc(NC(=O)CSc2nc3c(N)nc(N)nc3[nH]2)cc1OC | –
– | 1.01 | 1.01 | 33.6 | CCOc1nc(N)nc2[nH]c(SCC(=O)Nc3ccc(OC)c(OC)c3)nc12 | –
23 | – | – | – | COc1ccc(NC(=O)CSc2nc3c(=O)n(C)c(=O)n(C)c3[nH]2)cc1OC | –
– | 0.0358 | 0.0358 | 22.5 | COc1ccc(NC(=O)CSc2nc3c(=O)[nH]c(=O)[nH]c3[nH]2)cc1OC | –
– | 0.127 | 0.127 | 7.59 | COc1ccc(NC(=O)CSc2nc3c(C)ccnc3[nH]2)cc1OC | –
